Laboratory results reported in paper PMC4720131 (ACS Chemical Biology, 2015).

Test system: HIV-1 Gag-Pol/Gag (frameshifting)
Assay: Western blot of virion proteins, ratio p160 to p24+p55
Assay type: cell-based
Settings: protease inhibitor control
In short: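 Virions came from HEK293T producer cells transfected with an NL4-3 proviral vector (nef replaced by GFP, env deleted) plus VSV-G plasmid at 1:0.5. Test compound added 4 h post-transfection, media harvested at 24 h and 0.45-μm filtered. Virion proteins run on SDS-PAGE and blotted with anti-p24 to detect p24, p55 and p160. p160/(p24+p55) ratio taken by scanning densitometry. Indinavir served as protease-inhibitor control.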

CC(C)(C)NC(=O)[C@@H]1CN(Cc2cccnc2)CCN1C[C@@H](O)C[C@@H](Cc1ccccc1)C(=O)N[C@H]1c2ccccc2C[C@H]1O [Indinavir, indinavir]
effect on p160 on virion blot (in words): No buildup of p160 was observed
